Shown are actives, neighbours in structure and some others; about 2.9% of the full set was active somewhere.
CHO-K1 Ca antag – nonselective inhibitor or artifact in parental CHO-K1 cells; ATP-induced calcium, Fluo-8 fluorescence; inhibition, % at 3 µM; 0.6% of 360,000 active; AID 602250;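 active = inhibition above a per-plate cutoff, the plate's mean sample inhibition plus 3 SD, cut at about 24% in these data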;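 also: 0% = DMSO plus EC80 ATP and 100% = DMSO alone without ATP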
CHO-K1 Ca PAM – nonselective activator or artifact in parental CHO-K1 calcium assay | ATP EC20, Fluo-8 calcium fluorescence; 0% at ATP EC20, 100% at ATP max | activation, % at 3 µM | 0.02% of 360,000 active | AID 602247;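 active = activation above the run cutoff, the mean activation of all test compounds plus 3 SD, cut at about 40% in these data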;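 also: peak over basal fluorescence ratio in a 140 s read after ATP addition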
CHO parental Ca – signal in parental CHO cells, OX1R antagonist counter-screen; parental CHO-K1, ATP-induced calcium, Fluo-8 fluorescence; inhibition, % at 5.6 µM; 0.63% of 330,000 active;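 active = inhibition above that plate's mean sample inhibition plus 3 SD, cut at about 26% in these data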;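 also: 0% = ATP-challenged DMSO wells and 100% = DMSO wells without ATP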
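test system = CHO parental line | reagent = ATP stimulus | measured by = intracellular calcium via Fluo-8 no-wash fluorescent dye | control set = ATP and no-ATP DMSO wells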
M1 ag parental – counter-screen for M1 agonists: effect in parental CHO-K1 cells; activation, % at 3 µM; AID 602248; 0.48% of 360,000 active; Fluo-8 calcium fluorescence; scaled to maximal ATP response, vehicle zero; in the data active = activation above about 15%;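 also: untransfected CHO-K1 host cells lacking M1 receptor as counterscreen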
OX1R antag-1 – OX1R (human) antagonism; AID 485270; O43613; OX1R-expressing cells, FRET antagonist read-out; 1.8% of 330,000 active; inhibition, % at 6.6 µM; in the data active = inhibition mostly above about 38%, no sharp cut-off; inactive = mostly below about 40%;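 also: 0% = agonist challenge alone and 100% = reference antagonist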
Target sequence (O43613 whole entry, looked up): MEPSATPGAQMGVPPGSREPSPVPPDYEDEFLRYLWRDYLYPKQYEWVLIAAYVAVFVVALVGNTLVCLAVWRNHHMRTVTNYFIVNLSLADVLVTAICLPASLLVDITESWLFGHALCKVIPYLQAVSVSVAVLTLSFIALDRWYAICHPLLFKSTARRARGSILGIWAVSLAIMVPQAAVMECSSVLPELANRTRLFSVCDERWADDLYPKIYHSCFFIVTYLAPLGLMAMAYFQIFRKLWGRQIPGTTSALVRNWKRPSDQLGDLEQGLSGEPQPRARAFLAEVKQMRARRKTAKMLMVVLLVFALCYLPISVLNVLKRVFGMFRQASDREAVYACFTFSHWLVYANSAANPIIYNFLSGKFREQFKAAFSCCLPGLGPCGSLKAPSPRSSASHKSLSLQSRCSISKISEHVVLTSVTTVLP
OX1R antag-2 – blocks the human orexin 1 receptor; CHO/OX1R cells, Fluo-8 calcium fluorescence, orexin A; inhibition, % at 5 µM; 0.43% of 330,000 active;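 active = inhibition above its plate's threshold, mean inhibition of all tested compounds on the plate plus 3 SD, cut at about 37% in these data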;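 also: 0% = orexin A challenge wells and 100% = SB-334867-A antagonist wells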
Numbers without * were called inactive; nt = no result given.

SMILES	CHO-K1 Ca antag	CHO-K1 Ca PAM	CHO parental Ca	M1 ag parental	OX1R antag-1	OX1R antag-2
COc1ccc(N=Cc2ccccc2O)cc1	3	-11	nt	1	nt	nt
O=C(CN1C(=O)NC2(CCCCCC2)C1=O)NCc1ccccc1Cl	-10	7	-18	0	2	-2
CCCCCCCCCCn1ccc(=N)cc1	7	2	34*	0	23	48*
Cc1ccc(NS(=O)(=O)c2ccc(C(=O)NCC(c3ccco3)N3CCCCC3)cc2)cc1 (centres undefined)	5	13	-4	18*	7	-3
COC(=O)C1=C(C)Nc2nc3ccccc3n2C1c1cc(OC)c(OC)c(OC)c1 (centres undefined)	0	20	-18	17*	10	-28
O=C1NCCCCC1NS(=O)(=O)c1cccc(C(F)(F)F)c1 (centres undefined)	-2	-4	20	0	-15	-6
COC(=O)CN(c1cc([N+](=O)[O-])ccc1OC)S(C)(=O)=O	8	9	-2	17*	30	-11
O=C(Cn1cnc([N+](=O)[O-])n1)NCc1ccccc1	6	-8	-2	0	72*	2
Cc1ccnc(NC(=O)c2ccc(OCc3c(C)noc3C)cc2)c1	-13	0	nt	1	nt	nt
O=C(CN(Cc1ccccc1Cl)C(=O)c1csnn1)NCc1ccc2c(c1)OCO2	-11	10	-24	3	4	-31
O=C1NC(=Nc2ccccc2)c2c1cccc2[N+](=O)[O-]	-5	21	-5	1	74*	-3
COc1ccccc1NC(=O)CCSc1nc(C)cs1	-6	16	-2	0	11	-21
Cn1cc(C=CC(=O)O)c2nccnc21	-2	5	nt	0	nt	nt
CCc1noc(C)c1C(=O)Nc1nc(-c2cccs2)cs1	-15	1	-28	2	51*	-24
O=C(Nc1cccc(Cl)c1N1CCOCC1)c1cccnc1Cl	-1	8	-25	22*	13	-10
CN1CCN(c2ncnc3c2ncn3[C@H]2CN(Cc3ccc(F)cc3)C[C@@H](CO)O2)CC1	25*	-13	nt	0	nt	nt
C[C@H](CO)N1C[C@H](C)[C@@H](CN(C)Cc2ccc(Oc3ccccc3)cc2)Oc2c(NC(=O)c3ccncc3)cccc2C1=O	-32	46*	-51	1	13	5
O=[N+]([O-])c1ccc2cn(C3OC(CO)C(O)C3O)nc2c1 (centres undefined)	-9	20	nt	0	nt	nt
COc1cc(C(C)=O)ccc1OCC(O)Cn1nc(C)c(Br)c1C (centres undefined)	0	1	nt	4	nt	nt
Cc1ccccc1N(CC(=O)N/N=C/c1ccc(N(C)C)cc1)C(=O)c1ccccc1	-15	-2	-20	0	63*	-26
COC(=O)[C@]12CCCCC=C1N(CCC1=CCCCC1)C(=O)[C@H](CC(=O)N1CCOCC1)C2	-15	7	nt	2	nt	nt
CC1CCN(C2=C(NS(=O)(=O)c3ccccc3)C(=O)c3ccccc3C2=O)CC1	-10	6	-26	-1	62	-32
O=C(OCCNc1nc(-c2ccccc2)nc2ccccc12)c1ccncc1	10	17	-4	4	57*	7
C(=N\Nc1nc2ccccc2s1)/c1ccc2c(c1)OCO2	-7	17	-6	0	75*	5
N#C/C(=N\Nc1ccc(S(=O)(=O)N2CCOCC2)cc1)C(N)=S	-12	25	-7	1	20	-13
SMILES	CHO-K1 Ca antag	CHO-K1 Ca PAM	CHO parental Ca	M1 ag parental	OX1R antag-1	OX1R antag-2
COc1cc(CCC(=O)OCC(=O)N2CCc3ccccc32)cc(OC)c1OC	-12	12	-17	2	1	-21
NC(=O)C1CCN(C(=O)CNC(=O)c2ccc(F)cc2)CC1	-5	9	1	0	4	-7
COc1ccc2cc3cc(C(=O)NCCN4CCc5ccccc5C4)oc3nc2c1	-1	14	-11	1	42*	-18
COc1ccc(OC)c(NC(=O)CS(=O)(=O)Cc2nc(-c3ccccc3C)oc2C)c1	-13	19	-20	1	72*	2
COc1ccc(C(c2c(C)n(C)n(-c3ccccc3)c2=O)c2c(C)n(C)n(-c3ccccc3)c2=O)cc1OC	-3	0	-6	0	13	-11
CCN1/C(=C/c2ccc3cc(C)ccc3[n+]2CC)Sc2cc(C)c(C)cc21	50*	-15	nt	11	nt	nt
COc1ccc(NC(=O)Nc2cccc(OC)c2)cc1	13	-4	6	2	0	-10
Cn1c(=O)[nH]c(=O)c2c1nc(N1CCCCCC1)n2CCOc1ccccc1	-12	3	-5	2	-2	-11
CC(C)CCn1c(O)c(N=NC(=O)c2ccco2)c2ccccc21	-9	26	-37	3	11	-42
COc1ccccc1-[n+]1c(C)cc(/C=C2\Sc3ccccc3N2C)cc1C	52*	-7	69*	34*	39	62*
CCOc1ccc(S(=O)(=O)NCCSCc2ccco2)cc1	-5	3	-17	2	10	6
CCN(CC)S(=O)(=O)c1ccc2c(c1)N(CC(=O)Nc1cccnc1Cl)C(=O)CO2	-11	1	-12	0	7	-20
OC[C@@H]1CN(Cc2ccc(-c3ccccc3)cc2)C[C@H](n2cnc3c(NCc4ccco4)ncnc32)O1	25*	-13	nt	8	nt	nt
CCS(=O)(=O)N1Cc2cc(C(=O)NCCOC)nc(-c3cccc(-c4ccncc4)c3)c2[C@H]1CCO	-20	20	nt	0	nt	nt
CC(OC(=O)Cn1[nH]c(=O)c2ccccc2c1=O)C(=O)Nc1ccc(F)cc1 (centres undefined)	9	10	-1	2	7	-14
COc1ccc(-c2ccc(/C=C3\C(=O)N(c4ccccc4)N=C3c3ccccc3)o2)c([N+](=O)[O-])c1	2	6	-4	0	18	-1
CCOC(=O)Cn1nc(C(F)F)c(Br)c1C	-9	21	-16	1	36	-7
O=C(NCc1cccnc1)[C@@H]1CC=C[C@@H]2CCN(Cc3ccc(Cl)c(Cl)c3)C(=O)[C@@H]21	-15	-1	-16	0	28	-19
CCc1nnc(NC(=O)c2nn(-c3ccccc3)nc2C)s1	-14	12	-14	2	3	-28
CC(C)c1ccccc1NC(=O)COC(=O)c1cccnc1	-18	15	-7	1	10	4
COc1ccc(CCNC(=O)C2CC(c3ccc([N+](=O)[O-])cc3)=NO2)cc1 (centres undefined)	-9	4	-8	2	32	-23
Cc1ccc(-c2cnc(NCc3cc4c(cc3[N+](=O)[O-])OCO4)n2C)cc1C	-7	19	-2	17*	34	-26
COc1ccc2cc3cc(C(=O)NCCCN4CCC(C)CC4)oc3nc2c1	-20	19	-4	0	46*	-19

Assay outcomes from PubChem.
